Calls of active or inactive are those of the source. The rule behind the calls is not given here.
Assays:
SW-620 [1] = test: Cell cycle arrest in human SW620 cells assessed as accumulation at G2-phase at 25 uM after 48 hrs by propidium iodide staining based flow cytometry (reference value: 14.08%); type: functional
HT-29 [2] = test: Cell cycle arrest in human HT-29 cells assessed as accumulation at G1-phase at 50 uM after 48 hrs by propidium iodide staining based flow cytometry (reference value: 41.86%); type: functional
SW-620 [3] = test: Down regulation of cyclin-B1 expression in human SW620 cells after 48 hrs by Western blot analysis; type: functional, cell-based
Summary of the method: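 HT29 or SW620 cells were treated at 0, 25, 50 and 75 μM for 48 h and lysed in RIPA with protease and phosphatase inhibitors. Protein was quantified by BCA. 50 μg lysate was run on 8–15% SDS-PAGE and transferred to PVDF. Blocking was 5% BSA/TBST for 2 h; primary antibodies were applied overnight at 4 °C, then HRP secondary 1 h at room temperature.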

SW-620 [4] = test: Induction of apoptosis in human SW620 cells assessed as necrotic cells at 25 uM after 48 hrs by Annexin-V-FITC/propidium iodide staining based flow cytometry (reference value: 0.9%); type: functional
SW-620 [5] = test: Induction of apoptosis in human SW620 cells assessed as live cells at 50 uM after 48 hrs by Annexin-V-FITC/propidium iodide staining based flow cytometry (reference value: 97.5%); type: functional
SW-620 [6] = test: Induction of apoptosis in human SW620 cells assessed as necrotic cells at 50 uM after 48 hrs by Annexin-V-FITC/propidium iodide staining based flow cytometry (reference value: 0.9%); type: functional
HT-29 [7] = test: Induction of apoptosis in human HT-29 cells assessed as early apoptotic cells at 75 uM after 48 hrs by Annexin-V-FITC/propidium iodide staining based flow cytometry (reference value: 1%); type: functional
SW-620 [8] = test: Induction of apoptosis in human SW620 cells assessed as reduction in BCL2 expression after 48 hrs by Western blot analysis; type: functional, cell-based
[9] = biological target: Serine/threonine-protein kinase mTOR (Homo sapiens) (UniProt P42345); test: Inhibition of mTOR in human SW620 cells assessed as reduction in 4EBP1 phosphorylation up to 75 uM after 48 hrs by Western blot analysis; type: cell-based
[10] = biological target: T1, Tyrosine-protein kinase ABL1 (Homo sapiens, UniProt P00519); test: Inhibition of human phosphorylated ABL1 (S229 to K512 residues) expressed in mammalian expression system assessed as residual activity at 5 uM by KINOMEscan assay relative to control
T1 sequence (P00519 whole entry, the tested form may be a part): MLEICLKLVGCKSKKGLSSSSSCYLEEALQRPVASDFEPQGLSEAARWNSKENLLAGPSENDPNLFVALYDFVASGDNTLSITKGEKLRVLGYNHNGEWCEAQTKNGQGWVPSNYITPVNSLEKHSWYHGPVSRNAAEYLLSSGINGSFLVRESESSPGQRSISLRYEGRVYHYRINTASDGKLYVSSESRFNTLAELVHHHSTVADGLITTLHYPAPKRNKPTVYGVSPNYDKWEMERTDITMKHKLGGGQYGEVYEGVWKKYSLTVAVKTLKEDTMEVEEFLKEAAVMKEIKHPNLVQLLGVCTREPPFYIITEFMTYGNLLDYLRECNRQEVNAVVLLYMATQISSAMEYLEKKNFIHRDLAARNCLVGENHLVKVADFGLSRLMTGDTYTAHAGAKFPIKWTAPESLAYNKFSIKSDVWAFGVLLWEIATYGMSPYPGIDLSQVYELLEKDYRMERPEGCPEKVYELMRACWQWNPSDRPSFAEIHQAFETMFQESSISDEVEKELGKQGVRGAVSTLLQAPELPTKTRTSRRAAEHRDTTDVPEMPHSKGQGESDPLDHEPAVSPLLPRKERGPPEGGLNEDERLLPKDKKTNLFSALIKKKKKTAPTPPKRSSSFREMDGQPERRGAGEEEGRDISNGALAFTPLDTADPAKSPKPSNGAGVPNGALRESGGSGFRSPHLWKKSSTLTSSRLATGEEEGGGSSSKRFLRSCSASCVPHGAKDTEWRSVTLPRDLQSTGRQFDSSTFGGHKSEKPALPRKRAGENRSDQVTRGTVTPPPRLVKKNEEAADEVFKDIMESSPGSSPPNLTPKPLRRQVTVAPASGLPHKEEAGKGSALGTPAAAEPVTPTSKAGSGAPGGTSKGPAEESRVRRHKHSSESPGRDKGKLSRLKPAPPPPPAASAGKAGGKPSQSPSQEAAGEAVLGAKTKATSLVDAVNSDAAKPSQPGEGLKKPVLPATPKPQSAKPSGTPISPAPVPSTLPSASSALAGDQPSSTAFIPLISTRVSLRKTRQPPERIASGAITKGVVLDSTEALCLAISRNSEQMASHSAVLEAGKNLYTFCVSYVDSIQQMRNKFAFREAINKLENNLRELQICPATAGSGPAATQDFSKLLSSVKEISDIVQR

[11] = biological target: Serine/threonine-protein kinase Chk1 (Homo sapiens) (UniProt O14757); test: Inhibition of human CHEK1 (M1 to G289 residues) expressed in bacterial expression system assessed as residual activity at 5 uM by KINOMEscan assay relative to control
[12] = biological target: Casein kinase I isoform gamma-2 (Homo sapiens, UniProt P78368); test: Inhibition of full length human CSNK1G2 (M1 to K415 residues) expressed in bacterial expression system assessed as residual activity at 5 uM by KINOMEscan assay relative to control
Chain of Casein kinase I isoform gamma-2 (P78368 whole entry, looked up, the tested form may be a part, canonical isoform): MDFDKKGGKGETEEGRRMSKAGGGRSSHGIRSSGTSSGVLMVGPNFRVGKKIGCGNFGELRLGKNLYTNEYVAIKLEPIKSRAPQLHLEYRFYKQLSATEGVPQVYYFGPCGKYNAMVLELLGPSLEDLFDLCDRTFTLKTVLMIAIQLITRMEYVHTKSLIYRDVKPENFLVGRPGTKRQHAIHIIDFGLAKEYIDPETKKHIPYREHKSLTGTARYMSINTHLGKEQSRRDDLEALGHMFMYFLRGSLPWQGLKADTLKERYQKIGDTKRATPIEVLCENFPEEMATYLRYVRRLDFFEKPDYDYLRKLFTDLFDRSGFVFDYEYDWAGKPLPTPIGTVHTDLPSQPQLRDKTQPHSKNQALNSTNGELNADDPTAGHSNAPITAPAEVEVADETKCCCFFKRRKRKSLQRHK

Ephrin type-A receptor 2 = Ephrin type-A receptor 2 (Homo sapiens, UniProt P29317); test: Inhibition of human EPHA2 (T593 to V891 residues) expressed in bacterial expression system assessed as residual activity at 5 uM by KINOMEscan assay relative to control
Chain of Ephrin type-A receptor 2 (P29317 whole entry, the tested form may be a part): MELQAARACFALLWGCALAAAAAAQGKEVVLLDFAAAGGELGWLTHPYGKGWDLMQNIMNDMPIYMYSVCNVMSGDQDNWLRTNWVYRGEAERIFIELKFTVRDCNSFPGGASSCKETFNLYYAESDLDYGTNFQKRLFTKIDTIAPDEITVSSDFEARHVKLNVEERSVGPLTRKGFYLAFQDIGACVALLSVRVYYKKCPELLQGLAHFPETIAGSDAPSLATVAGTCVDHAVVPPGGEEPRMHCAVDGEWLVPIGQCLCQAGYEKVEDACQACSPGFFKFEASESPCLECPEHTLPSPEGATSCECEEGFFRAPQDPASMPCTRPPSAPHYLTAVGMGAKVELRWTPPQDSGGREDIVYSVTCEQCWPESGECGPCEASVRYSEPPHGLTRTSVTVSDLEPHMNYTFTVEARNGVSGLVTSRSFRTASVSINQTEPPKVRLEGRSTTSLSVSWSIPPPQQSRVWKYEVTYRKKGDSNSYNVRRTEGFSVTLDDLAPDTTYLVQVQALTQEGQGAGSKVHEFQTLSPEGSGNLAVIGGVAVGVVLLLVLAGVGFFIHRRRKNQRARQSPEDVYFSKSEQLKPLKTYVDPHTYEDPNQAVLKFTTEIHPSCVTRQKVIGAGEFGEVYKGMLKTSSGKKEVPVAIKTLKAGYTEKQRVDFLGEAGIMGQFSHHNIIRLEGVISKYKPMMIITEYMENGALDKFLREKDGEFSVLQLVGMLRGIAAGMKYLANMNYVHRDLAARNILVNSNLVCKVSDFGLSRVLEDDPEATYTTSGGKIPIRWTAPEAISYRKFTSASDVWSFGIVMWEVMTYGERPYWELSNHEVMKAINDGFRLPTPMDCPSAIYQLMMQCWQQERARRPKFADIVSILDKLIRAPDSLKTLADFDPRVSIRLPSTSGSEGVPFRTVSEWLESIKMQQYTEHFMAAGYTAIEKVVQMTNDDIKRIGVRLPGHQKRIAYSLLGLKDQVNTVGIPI

[13] = tested on: Mast/stem cell growth factor receptor Kit (Homo sapiens), P10721 [D816V]; test: Inhibition of human KIT (I571 to D952 residues) D816V mutant expressed in bacterial expression system assessed as residual activity at 5 uM by KINOMEscan assay relative to control
Chain of Mast/stem cell growth factor receptor Kit (Homo sapiens), P10721 [D816V] (P10721 whole entry D816V, the tested form may be a part): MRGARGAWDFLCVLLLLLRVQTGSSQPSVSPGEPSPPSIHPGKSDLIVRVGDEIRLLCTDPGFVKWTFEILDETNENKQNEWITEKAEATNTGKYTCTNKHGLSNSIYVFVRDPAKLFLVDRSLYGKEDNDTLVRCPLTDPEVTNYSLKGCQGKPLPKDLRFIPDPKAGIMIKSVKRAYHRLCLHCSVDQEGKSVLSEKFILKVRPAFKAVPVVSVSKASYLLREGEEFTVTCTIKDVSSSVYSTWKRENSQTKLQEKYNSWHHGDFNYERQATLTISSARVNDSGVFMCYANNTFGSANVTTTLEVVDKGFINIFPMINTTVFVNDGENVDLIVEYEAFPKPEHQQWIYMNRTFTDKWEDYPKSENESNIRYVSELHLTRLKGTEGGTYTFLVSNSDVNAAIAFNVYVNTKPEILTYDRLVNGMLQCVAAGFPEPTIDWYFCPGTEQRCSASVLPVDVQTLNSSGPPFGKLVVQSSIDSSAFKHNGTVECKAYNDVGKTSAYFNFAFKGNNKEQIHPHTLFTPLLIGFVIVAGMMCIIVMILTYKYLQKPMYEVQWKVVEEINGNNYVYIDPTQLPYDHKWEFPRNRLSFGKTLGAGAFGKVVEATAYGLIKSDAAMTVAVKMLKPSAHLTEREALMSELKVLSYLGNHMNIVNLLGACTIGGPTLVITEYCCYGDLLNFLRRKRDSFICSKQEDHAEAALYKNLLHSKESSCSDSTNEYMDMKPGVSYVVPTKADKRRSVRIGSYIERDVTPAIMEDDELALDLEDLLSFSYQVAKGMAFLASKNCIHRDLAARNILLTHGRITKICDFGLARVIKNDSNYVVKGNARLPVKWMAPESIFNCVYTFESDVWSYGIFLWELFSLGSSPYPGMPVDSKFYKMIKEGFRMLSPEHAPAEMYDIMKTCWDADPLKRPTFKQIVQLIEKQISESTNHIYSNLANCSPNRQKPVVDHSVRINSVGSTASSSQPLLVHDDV

[14] = biological target: MAP kinase-interacting serine/threonine-protein kinase 1 (Homo sapiens, UniProt Q9BUB5); test: Inhibition of full length human MKNK1 (M1 to L424 residues) expressed in mammalian expression system assessed as residual activity at 5 uM by KINOMEscan assay relative to control
[15] = biological target: T2, Platelet-derived growth factor receptor alpha (Homo sapiens, UniProt P16234); test: Inhibition of human PDGFRA (V575 to D1002 residues) expressed in mammalian expression system assessed as residual activity at 5 uM by KINOMEscan assay relative to control
T2 sequence (P16234 whole entry, the tested form may be a part): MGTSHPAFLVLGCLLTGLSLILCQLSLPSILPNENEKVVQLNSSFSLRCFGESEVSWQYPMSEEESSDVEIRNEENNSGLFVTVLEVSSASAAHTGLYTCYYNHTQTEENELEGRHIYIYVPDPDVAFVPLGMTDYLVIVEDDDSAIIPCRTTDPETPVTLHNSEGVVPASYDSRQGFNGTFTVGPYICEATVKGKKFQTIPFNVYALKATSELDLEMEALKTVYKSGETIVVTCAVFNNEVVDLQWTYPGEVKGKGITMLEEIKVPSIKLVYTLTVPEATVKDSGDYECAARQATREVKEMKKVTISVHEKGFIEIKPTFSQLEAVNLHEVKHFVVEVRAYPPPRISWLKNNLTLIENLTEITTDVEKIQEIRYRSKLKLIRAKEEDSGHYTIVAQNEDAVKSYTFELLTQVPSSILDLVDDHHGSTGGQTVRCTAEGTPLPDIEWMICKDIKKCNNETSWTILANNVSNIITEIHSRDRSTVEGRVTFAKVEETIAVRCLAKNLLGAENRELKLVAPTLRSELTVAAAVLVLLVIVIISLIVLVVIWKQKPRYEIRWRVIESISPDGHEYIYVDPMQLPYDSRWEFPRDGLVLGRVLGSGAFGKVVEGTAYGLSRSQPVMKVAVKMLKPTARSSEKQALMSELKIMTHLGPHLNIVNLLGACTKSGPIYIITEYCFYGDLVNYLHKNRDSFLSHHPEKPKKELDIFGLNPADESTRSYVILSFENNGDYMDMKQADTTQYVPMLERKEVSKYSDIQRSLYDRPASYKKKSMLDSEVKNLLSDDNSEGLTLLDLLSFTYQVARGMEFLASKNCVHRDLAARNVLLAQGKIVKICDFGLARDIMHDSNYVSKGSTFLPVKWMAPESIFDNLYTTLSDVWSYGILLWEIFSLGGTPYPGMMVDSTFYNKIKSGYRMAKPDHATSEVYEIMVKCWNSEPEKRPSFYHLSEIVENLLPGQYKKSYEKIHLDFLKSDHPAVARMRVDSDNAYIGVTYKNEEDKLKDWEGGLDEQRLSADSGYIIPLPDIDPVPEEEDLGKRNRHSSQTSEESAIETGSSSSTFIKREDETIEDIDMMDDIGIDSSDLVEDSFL

[16] = biological target: cAMP-dependent protein kinase catalytic subunit alpha (Homo sapiens, UniProt P17612); test: Inhibition of human PKACalpha (G10 to F351 residues) expressed in bacterial expression system assessed as residual activity at 5 uM by KINOMEscan assay relative to control
SRSF protein kinase 3 = SRSF protein kinase 3 (Homo sapiens, UniProt Q9UPE1); test: Inhibition of human SRPK3 (P41 to P567 residues) expressed in bacterial expression system assessed as residual activity at 5 uM by KINOMEscan assay relative to control
[17] = biological target: High affinity nerve growth factor receptor (Homo sapiens, UniProt P04629); test: Inhibition of human TRKA (G475 to G790 residues) expressed in mammalian expression system assessed as residual activity at 5 uM by KINOMEscan assay relative to control
[18] = biological target: Serine/threonine-protein kinase 32C (Homo sapiens, UniProt Q86UX6); test: Inhibition of human YANK3 (M68 to G486 residues) expressed in bacterial expression system assessed as residual activity at 5 uM by KINOMEscan assay relative to control
[19] = biological target: T1, Tyrosine-protein kinase ABL1; test: Binding affinity to human non-phosphorylated ABL1 (S229 to K512 residues) expressed in mammalian expression system by KINOMEscan assay
[20] = biological target: Cyclin-dependent kinase 7 (Homo sapiens, UniProt P50613); test: Binding affinity to full length human CDK7 (M1 to L344 residues) expressed in mammalian expression system by KINOMEscan assay
Chain of Cyclin-dependent kinase 7 (P50613 whole entry, the tested form may be a part): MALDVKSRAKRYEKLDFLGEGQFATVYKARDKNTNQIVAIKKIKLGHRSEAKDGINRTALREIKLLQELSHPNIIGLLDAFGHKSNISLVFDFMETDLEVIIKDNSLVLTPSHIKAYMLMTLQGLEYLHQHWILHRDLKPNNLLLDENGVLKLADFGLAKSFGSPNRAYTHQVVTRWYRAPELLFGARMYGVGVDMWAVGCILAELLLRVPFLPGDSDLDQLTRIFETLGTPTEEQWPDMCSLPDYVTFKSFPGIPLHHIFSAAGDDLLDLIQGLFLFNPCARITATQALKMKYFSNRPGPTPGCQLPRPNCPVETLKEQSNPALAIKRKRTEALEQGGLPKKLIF

[21] = biological target: Inhibitor of nuclear factor kappa-B kinase subunit alpha (Homo sapiens, UniProt O15111); test: Binding affinity to full length human IKKalpha (M1 to E745 residues) expressed in mammalian expression system by KINOMEscan assay
[22] = biological target: Mast/stem cell growth factor receptor Kit (Homo sapiens, UniProt P10721); test: Binding affinity to human KIT (I571 to D952 residues) expressed in bacterial expression system by KINOMEscan assay
Chain of Mast/stem cell growth factor receptor Kit (P10721 whole entry, the tested form may be a part): as the sequence (P10721 whole entry D816V, the tested form may be a part) above, with V816D counted along it

[23] = biological target: Serine/threonine-protein kinase STK11 (Homo sapiens, UniProt Q15831); test: Binding affinity to full length human LKB1 (M1 to Q433 residues) expressed in bacterial expression system by KINOMEscan assay
[24] = biological target: T2, Platelet-derived growth factor receptor alpha; test: Binding affinity to human PDGFRA (V575 to D1002 residues) expressed in mammalian expression system by KINOMEscan assay
[25] = biological target: Platelet-derived growth factor receptor beta (Homo sapiens, UniProt P09619); test: Binding affinity to human PDGFRB (V582 to Y1009 residues) expressed in bacterial expression system by KINOMEscan assay
[26] = biological target: Serine/threonine-protein kinase PLK1 (Homo sapiens, UniProt P53350); test: Binding affinity to human PLK1 (A33 to F325 residues) expressed in mammalian expression system by KINOMEscan assay
[27] = biological target: Vascular endothelial growth factor receptor 2 (Homo sapiens, UniProt P35968); test: Binding affinity to human VEGFR2 (R787 to P1253 residues) expressed in mammalian expression system by KINOMEscan assay

**Q.** With `CC(C)CN(C(=O)c1cccnc1)c1c2ccccc2c(=O)n2c1[nH]c1ccccc12` as the compound, how does the Activity (SW-620 [1]) read?
**A.** 14.72%

**Q.** And the Activity (HT-29 [2])?
**A.** 42.2%

**Q.** And the Activity (SW-620 [3])?
**A.** Dose-dependent effect

**Q.** What about the Activity (SW-620 [4]) of the same compound?
**A.** 3.1%

**Q.** And the Activity (SW-620 [5])?
**A.** 81.7%

**Q.** What about the Activity (SW-620 [6]) of the same compound?
**A.** 5.5%

**Q.** And the Activity (HT-29 [7])?
**A.** 0.3%

**Q.** What about the Activity (SW-620 [8]) of the same compound?
**A.** Dose-dependent effect

**Q.** What about the inhibition [9] of the same compound?
**A.** Active

**Q.** And the Activity [10]?
**A.** 85%

**Q.** And the Activity [11]?
**A.** 83%

**Q.** What about the Activity [12] of the same compound?
**A.** 76%

**Q.** And the Activity (Ephrin type-A receptor 2)?
**A.** 100%

**Q.** What about the Activity [13] of the same compound?
**A.** 100%

**Q.** And the Activity [14]?
**A.** 97%

**Q.** What about the Activity [15] of the same compound?
**A.** 100%

**Q.** What about the Activity [16] of the same compound?
**A.** 88%

**Q.** What about the Activity (SRSF protein kinase 3) of the same compound?
**A.** 98%

**Q.** What about the Activity [17] of the same compound?
**A.** 84%

**Q.** What about the Activity [18] of the same compound?
**A.** 99%

**Q.** What about the Kd [19] of the same compound?
**A.** ≥ 5 µM

**Q.** And the Kd [20]?
**A.** ≥ 5 µM

**Q.** And the Kd [21]?
**A.** ≥ 5 µM

**Q.** And the Kd [22]?
**A.** ≥ 5 µM

**Q.** And the Kd [23]?
**A.** ≥ 5 µM

**Q.** And the Kd [24]?
**A.** ≥ 5 µM

**Q.** And the Kd [25]?
**A.** ≥ 5 µM

**Q.** What about the Kd [26] of the same compound?
**A.** ≥ 5 µM

**Q.** And the Kd [27]?
**A.** ≥ 5 µM
